The nature of assay [1]: Nonspecific cytotoxicity at the specified concentration. Type of assay: functional.
Assay [2] is described as follows: Antiproliferative effect was determined on CD81 enriched cell lines for binding and activation of the CD81 receptor. Type of assay: functional, Rattus norvegicus. Put shortly: (§1)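 Primary rat pup astrocytes (CD81-enriched, 4-8 days postpartum) and C6 glioma (CD81-deficient) were run in parallel, seeded at 3 × 10³ and 10³ cells/well. Compounds at 0.1-10 µM were given in 2% FCS-BME (0.05% DMSO final) for 4 days at 37 °C, 5% CO₂. Cells were formaldehyde-fixed and cresyl violet-stained (pH 3.7), with A560 read-out. % survival is relative to untreated wells, from 3 experiments × 4 wells.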

For a further assay, the species on record is Rattus norvegicus. Put plainly: Concentration showing a non-astrocyte selective antiproliferative effect was determined. Type of assay: functional. Put shortly:
as §1

Assay [3] is described as follows: Tested for greatest astrocyte-selective antiproliferative character at concentration of 5 uM. Type of assay: functional. Put shortly: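 Rat pup primary astrocytes (CD81-enriched, 4-8 days postpartum) and C6 glioma cells run in parallel, seeded at 3 × 10³ and 10³ per well. Incubated with compound for 4 days at 37 °C, 5% CO₂, final DMSO 0.05%. Fixed in formaldehyde, stained with cresyl violet, dye eluted in acetic acid, A560 read. % survival = treated/untreated ×100. Three experiments, four wells each.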

The molecule `CC(C)C[C@H](NC(=O)C12CC3CC(CC(C3)C1)C2)C(=O)O` displayed a Cytotoxicity in assay [1] greater than 10 µM. In assay [2], the Antiproliferative effect was found to be 10 µM. For the molecule `OCC[NH2+][B-]12CC3CC(CC(C3)C1)C2`, the Cytotoxicity in assay [1] is greater than 10 µM. For the same molecule, in assay [2], the Antiproliferative effect amounted to 10 µM. As to `COC(=O)[C@H](CC(C)C)NC(=O)C12CC3CC(CC(C3)C1)C2`, the Concentration in the assay filed under Rattus norvegicus was determined as 10 µM. With `C1C2CC3CC1CC(NC14CC5CC(CC(C5)C1)C4)(C2)C3`, the Concentration in the assay filed under Rattus norvegicus is 10 µM.

In the assay filed under Rattus norvegicus, `O=C(NC12CC3CC(CC(C3)C1)C2)C12CC3CC(CC(C3)C1)C2` registered a Concentration of 10 µM. With `COC(=O)[C@H](CS)[NH2+][B-]12CC3CC(CC(C3)C1)C2`, the Concentration in the assay filed under Rattus norvegicus was found to be 10 µM. Molecule `COC(=O)[C@H](Cc1ccccc1)[NH2+][B-]12CC3CC(CC(C3)C1)C2` returned a Cytotoxicity in assay [1] greater than 10 µM. In assay [2], this molecule showed an Antiproliferative effect of 10 µM. Consider `C1C2CC3CC1C[B-]([NH2+]C14CC5CC(CC(C5)C1)C4)(C2)C3`, for which the Concentration in the assay filed under Rattus norvegicus turned out to be 10 µM. Molecule `COC(=O)[C@H](CC(C)C)[NH2+][B-]12CC3CC(CC(C3)C1)C2` showed a Cytotoxicity in assay [1] greater than 10 µM. Further, the Antiproliferative effect in assay [2] was 10 µM.

`O=C(O)[C@H](Cc1ccccc1)NC(=O)C12CC3CC(CC(C3)C1)C2` came in with a Cytotoxicity in assay [1] greater than 10 µM. This molecule also returned an Antiproliferative effect in assay [2] of 10 µM. For the same molecule, the Cell survival in assay [3] is 82%.

In turn, `COC(=O)[C@H](Cc1ccccc1)NC(=O)C12CC3CC(CC(C3)C1)C2` gave a Cytotoxicity in assay [1] greater than 10 µM. Besides, the Antiproliferative effect in assay [2] worked out at 10 µM.

For the origin of these results see ChEMBL document CHEMBL1144894, “Synthesis of 1-boraadamantaneamine derivatives with selective astrocyte vs C6 glioma antiproliferative activity. A novel class of anti-hepatitis C agents with potential to bind CD81” (2003).
